Reference: ChEMBL document CHEMBL1147884, “Further studies on the effect of lysine at the C-terminus of the Dmt-Tic opioid pharmacophore” (Bioorg Med Chem, 2007)
Starred links: 1 amine or outer side, 2 acyl side, 3 side chain; linkers in the order of their positions; H or OH if unused. Non-standard residues stand in square brackets, D forms with d. Residues, ends and D or L forms follow the SMILES beside them. *: point of attachment. Dmt = Cc1cc(O)cc(C)c1C[C@H](N)C(=O)O; εLys = N[C@@H](CCCCN[*:1])C(=O)[*:2]; Tic = O=C(O)[C@@H]1Cc2ccccc2CN1; NHBn = c1ccc(CN*)cc1; NHPh = c1ccc(N*)cc1

What was measured:
Mu-type opioid receptor [1] = biological target: Mu-type opioid receptor (Rattus norvegicus, UniProt P33535); assay: Displacement of [3H]DAMGO 2 from mu opioid receptor in Sprague-Dawley rat brain P2 synaptosomal membrane
How it was run: (§1)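 Competition binding at equilibrium, 2.5 h at 23 °C, on rat brain P2 synaptosomes preincubated to remove endogenous opioids, stored at -80 °C in buffered 20% glycerol. Five to eight peptide doses, duplicate assays, 3-5 independent preparations. Filtration on polyethylenimine-soaked (0.1%) glass fibre filters, three washes in ice-cold buffered BSA; Ki by Cheng-Prusoff, mean ± SE.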

[2] = biological target: Delta-type opioid receptor (Rattus norvegicus, UniProt P33533); assay: Displacement of [3H]deltorphin 2 from delta opioid receptor in Sprague-Dawley rat brain P2 synaptosomal membrane; how it was run: as §1
[3] = biological target: Delta-type opioid receptor (Mus musculus, UniProt P32300); assay: Antagonist activity at delta opioid receptor in mouse vas deferens assessed as inhibition of electrically-stimulated contraction; format: functional, tissue-based; conditions: read-out: pA2 (converted)
How it was run: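 Single mouse vas deferens in organ bath, balanced salt physiological buffer pH 7.5, electrically stimulated. Antagonism measured against δ-agonist deltorphin II; pA2 derived by Schild plot (method of Kosterlitz and Watt).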

Mu-type opioid receptor [4] = biological target: Mu-type opioid receptor (Cavia porcellus, UniProt P97266); assay: Agonist activity at mu opioid receptor in Hartley guinea pig ileum assessed as inhibition of electrically-stimulated contraction; format: functional, tissue-based
How it was run: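 Myenteric plexus-longitudinal muscle strips (2-3 cm) from small intestine of male Hartley guinea pigs in organ bath, physiological buffer pH 7.5. Inhibition of electrically evoked contraction; IC50 (nM) from dose-response curves, mean ± SE of five or six separate tissue assays; endomorphin-2 as internal standard.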

[5] = biological target: T1, Opioid receptors; mu & delta (Rattus norvegicus) (UniProt P33533+P33535); assay: Selectivity ratio of Ki for rat delta opioid receptor to Ki for rat mu opioid receptor; format: protein assay
[6] = biological target: T1, Opioid receptors; mu & delta (Rattus norvegicus); assay: Selectivity ratio of Ki for mu opioid receptor to Ki for delta opioid receptor; format: protein assay

Delta-type opioid receptor (Mus musculus, UniProt P32300), sequence (P32300 whole entry): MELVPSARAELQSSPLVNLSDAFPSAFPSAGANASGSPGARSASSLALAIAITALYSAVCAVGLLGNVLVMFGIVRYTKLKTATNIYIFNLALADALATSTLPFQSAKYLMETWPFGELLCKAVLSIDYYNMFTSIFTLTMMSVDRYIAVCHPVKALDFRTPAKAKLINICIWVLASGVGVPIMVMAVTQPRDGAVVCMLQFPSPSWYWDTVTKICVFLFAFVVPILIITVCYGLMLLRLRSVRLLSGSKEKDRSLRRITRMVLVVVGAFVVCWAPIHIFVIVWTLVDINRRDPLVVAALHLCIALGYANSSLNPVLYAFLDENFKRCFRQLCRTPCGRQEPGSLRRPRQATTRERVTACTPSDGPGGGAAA
Mu-type opioid receptor (Rattus norvegicus, UniProt P33535), sequence (P33535 whole entry): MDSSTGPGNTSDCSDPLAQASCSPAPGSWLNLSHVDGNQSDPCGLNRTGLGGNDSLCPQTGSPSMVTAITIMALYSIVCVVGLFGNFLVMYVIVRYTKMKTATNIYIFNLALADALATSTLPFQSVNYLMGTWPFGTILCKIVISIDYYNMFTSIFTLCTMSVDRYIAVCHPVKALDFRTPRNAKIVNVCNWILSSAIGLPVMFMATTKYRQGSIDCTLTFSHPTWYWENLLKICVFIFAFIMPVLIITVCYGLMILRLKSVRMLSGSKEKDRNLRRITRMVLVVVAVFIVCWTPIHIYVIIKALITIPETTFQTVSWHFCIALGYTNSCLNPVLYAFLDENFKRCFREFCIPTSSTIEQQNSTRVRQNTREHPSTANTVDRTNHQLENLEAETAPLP
Mu-type opioid receptor (Cavia porcellus, UniProt P97266), sequence (P97266 whole entry): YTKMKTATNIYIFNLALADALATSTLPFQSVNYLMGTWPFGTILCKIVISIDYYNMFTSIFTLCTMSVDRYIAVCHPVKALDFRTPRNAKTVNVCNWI
T1 sequence (P33533 whole entry, looked up): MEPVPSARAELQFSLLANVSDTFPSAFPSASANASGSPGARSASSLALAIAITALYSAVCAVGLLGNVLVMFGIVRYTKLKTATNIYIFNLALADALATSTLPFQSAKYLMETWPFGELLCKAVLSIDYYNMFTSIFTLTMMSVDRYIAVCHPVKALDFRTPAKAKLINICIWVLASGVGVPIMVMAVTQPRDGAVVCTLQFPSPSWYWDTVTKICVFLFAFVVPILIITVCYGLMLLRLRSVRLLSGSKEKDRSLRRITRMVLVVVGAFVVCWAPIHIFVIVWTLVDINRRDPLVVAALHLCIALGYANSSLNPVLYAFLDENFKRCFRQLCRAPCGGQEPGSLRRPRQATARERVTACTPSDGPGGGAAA
T1 sequence (P33535 whole entry, looked up): as the sequence (P33535 whole entry) above
Delta-type opioid receptor (Rattus norvegicus, UniProt P33533), sequence (P33533 whole entry): as the sequence (P33533 whole entry, looked up) above

| SMILES | Ki (Mu-type opioid receptor [1]) [nM] | Ki [2] [nM] | Kb [3] [nM] | IC50 (Mu-type opioid receptor [4]) [nM] | Ratio Ki [5] | Ratio Ki [6] |
| --- | --- | --- | --- | --- | --- | --- |
| Cc1cc(O)cc(C)c1C[C@H](N)C(=O)N1Cc2ccccc2C[C@H]1C(=O)NCCCC[C@H](N)C(=O)Nc1ccccc1 (H-[Dmt]-[Tic]-[εLys]-NHPh) | 0.89 | 2.02 | 12 | 515 | 2.3 |  |
| Cc1cc(O)cc(C)c1C[C@H](N)C(=O)N1Cc2ccccc2C[C@H]1C(=O)NCCCC[C@H](NC(=O)OCc1ccccc1)C(=O)NCc1ccccc1 | 3.15 | 0.53 | 5.37 | 1450 |  | 5.9 |
| Cc1cc(O)cc(C)c1C[C@H](N)C(=O)N1Cc2ccccc2C[C@H]1C(=O)NCCCC[C@H](NC(=O)OCc1ccccc1)c1nc2ccccc2[nH]1 | 2.78 | 0.86 | 15.1 | 618 |  | 3.2 |
| Cc1cc(O)cc(C)c1C[C@H](N)C(=O)N1Cc2ccccc2C[C@H]1C(=O)NCCCC[C@H](NC(=O)OCc1ccccc1)C(=O)Nc1ccccc1 | 2.67 | 0.47 | 5.89 | 711 |  | 5.7 |
| CC(=O)N[C@@H](CCCCNC(=O)[C@@H]1Cc2ccccc2CN1C(=O)[C@@H](N)Cc1c(C)cc(O)cc1C)C(=O)Nc1ccccc1 | 2.57 | 0.22 | 6.61 | 486 |  | 11.7 |
| CC(=O)N[C@@H](CCCCNC(=O)[C@@H]1Cc2ccccc2CN1C(=O)[C@@H](N)Cc1c(C)cc(O)cc1C)C(=O)NCc1ccccc1 | 3.43 | 0.21 | 8.51 | 1990 |  | 16.3 |
| Cc1cc(O)cc(C)c1C[C@H](N)C(=O)N1Cc2ccccc2C[C@H]1C(=O)NCCCC[C@H](N)c1nc2ccccc2[nH]1 | 1.02 | 2.64 | 8.13 | 434 | 2.6 |  |
| Cc1cc(O)cc(C)c1C[C@H](N)C(=O)N1Cc2ccccc2C[C@H]1C(=O)NCCCC[C@H](N)C(=O)NCc1ccccc1 (H-[Dmt]-[Tic]-[εLys]-NHBn) | 0.6 | 1 | 15.5 | 553 | 1.7 |  |
| CC(=O)N[C@@H](CCCCNC(=O)[C@@H]1Cc2ccccc2CN1C(=O)[C@@H](N)Cc1c(C)cc(O)cc1C)c1nc2ccccc2[nH]1 | 0.99 | 0.21 | 7.59 | 610 |  | 4.7 |
